Results from publication PMC13416249 (Proceedings of the National Academy of Sciences of the …, 2026).

Legend:
[1] = system: P. falciparum NF54 strain expressing a Nanoluciferase reporter; experiment: Asexual replication stage-specificity assay, nanoluciferase readout; type: cell-based, Plasmodium falciparum; settings: ring-synchronized; 5 µM KNX-115, 1 µM DHA
Summary of the method: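 NF54-ENL nanoluciferase reporter parasites were synchronized at the ring stage and treated with test compound. Vehicle (0.1% DMSO) and 1 µM dihydroartemisinin served as controls. Nanoluciferase activity was followed over time and compared with the control cultures.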

[2] = system: P. falciparum stage III-IV gametocytes; experiment: Gametocyte viability assay; type: cell-based, Plasmodium falciparum
full-length PfMyoA = target: T1, full-length PfMyoA (Plasmodium falciparum, UniProt Q8IDR3); experiment: Actin-activated PfMyoA ATPase assay; type: biochemical; settings: read-out: IC50, actin-activated myosin ATPase, 15 µM actin
T1 sequence (Q8IDR3 1-818): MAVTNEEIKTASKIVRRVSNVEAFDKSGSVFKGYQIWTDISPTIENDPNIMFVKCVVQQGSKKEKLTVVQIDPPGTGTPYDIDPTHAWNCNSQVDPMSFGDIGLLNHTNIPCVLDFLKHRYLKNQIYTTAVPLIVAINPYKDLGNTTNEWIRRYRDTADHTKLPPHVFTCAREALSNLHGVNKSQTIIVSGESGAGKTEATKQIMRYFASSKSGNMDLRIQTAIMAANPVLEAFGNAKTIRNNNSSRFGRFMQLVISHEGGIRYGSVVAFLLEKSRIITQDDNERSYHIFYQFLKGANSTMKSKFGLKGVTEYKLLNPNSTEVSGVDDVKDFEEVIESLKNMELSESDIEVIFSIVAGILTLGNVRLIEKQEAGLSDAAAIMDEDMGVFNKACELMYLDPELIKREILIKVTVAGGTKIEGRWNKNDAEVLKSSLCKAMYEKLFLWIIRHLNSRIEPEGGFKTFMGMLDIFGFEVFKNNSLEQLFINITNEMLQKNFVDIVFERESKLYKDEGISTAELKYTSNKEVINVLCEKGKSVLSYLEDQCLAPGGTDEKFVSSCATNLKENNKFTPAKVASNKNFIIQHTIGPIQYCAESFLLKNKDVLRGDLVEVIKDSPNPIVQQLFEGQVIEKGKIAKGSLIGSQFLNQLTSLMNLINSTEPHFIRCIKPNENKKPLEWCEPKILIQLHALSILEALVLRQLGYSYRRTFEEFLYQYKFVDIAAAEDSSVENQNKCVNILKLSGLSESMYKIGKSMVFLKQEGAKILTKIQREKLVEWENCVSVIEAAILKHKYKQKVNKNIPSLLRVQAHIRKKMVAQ
T1 sequence (Q8IJM4 1-134 partner): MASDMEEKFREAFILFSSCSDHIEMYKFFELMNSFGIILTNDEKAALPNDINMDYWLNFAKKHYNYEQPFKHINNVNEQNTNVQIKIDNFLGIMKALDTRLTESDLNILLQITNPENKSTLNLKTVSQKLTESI
T1 sequence (Q8I4W8 1-204 partner): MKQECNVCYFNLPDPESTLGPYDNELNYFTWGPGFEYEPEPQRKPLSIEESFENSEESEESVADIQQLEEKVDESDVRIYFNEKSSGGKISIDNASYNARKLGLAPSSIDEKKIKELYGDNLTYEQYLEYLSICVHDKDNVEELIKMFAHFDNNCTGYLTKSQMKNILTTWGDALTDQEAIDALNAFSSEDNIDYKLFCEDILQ

[3] = system: P. falciparum isolates from the Brazilian Western Amazon; experiment: Ex vivo schizont maturation test on patient isolates; type: cell-based; settings: Plasmodium falciparum, in Homo sapiens, read-out: median EC50
Summary of the method: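 Isolates came from monoinfected patients in Porto Velho, Rondônia, and were exposed to test compound. Thick films were stained with 5% Giemsa and schizonts counted. Counts were normalized to drug-free controls to calculate EC50.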

P. falciparum 3D7 = experiment: Parasite reduction ratio; type: cell-based, Plasmodium falciparum; settings: 10X IC50 of each compound
Summary of the method: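 Parasite reduction ratio followed an established protocol, with each compound held at a fixed multiple of its potency. Parasite regrowth was detected by P. falciparum LDH assay. Data are mean ± SD.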

In the case of C[C@H]1[C@@H](O)O[C@@H]2O[C@@]3(C)CC[C@H]4[C@H](C)CC[C@@H]1[C@@]24OO3 [DHA, dihydroartemisinin], the “parasite replication over time (luciferase activity)” value [1] is reported as “rapid killing of the parasites” and the “effect on gametocyte viability” value [2] is reported as “showed inhibition”.
With COc1ccc(C2(NCc3c[nH]nc3-c3cccs3)CC2)cc1 [KNX-002] the IC50 (full-length PfMyoA) was 400 ± 100 nM.
Work on C[C@H]1[C@H](OC(=O)CCC(=O)O)O[C@@H]2O[C@@]3(C)CC[C@H]4[C@H](C)CC[C@@H]1[C@@]24OO3 [artesunate] yielded an EC50 [3] of 3.5 nM.
CCN(CC)CCCC(C)Nc1ccnc2cc(Cl)ccc12 (stereo not drawn) [chloroquine] gave an EC50 [3] of 1260 nM.
In the case of CCc1nc(N)nc(N)c1-c1ccc(Cl)cc1 [pyrimethamine], the lag before killing (P. falciparum 3D7) is reported as 24 h.
